Measurements from different studies.
SIRT1: NAD-dependent protein deacetylase sirtuin-1 (SIRT1, Homo sapiens, UniProt Q96EB6)
XDH: Xanthine dehydrogenase/oxidase (XDH, Bos taurus, UniProt P80457)
SPHK2: Sphingosine kinase 2 (SPHK2, Homo sapiens, UniProt Q9NRA0)

| target | observed | action | method | tested at | quantity | result | Compound |
| --- | --- | --- | --- | --- | --- | --- | --- |
| Alanine racemase, biosynthetic (alr, Escherichia coli K-12, UniProt P0A6B4) | enzyme activity | inhibitor | – | – | kinact/KI | 8.6 M⁻¹ s⁻¹ | N[C@@H]1CON=C1O |
| Testis-specific serine/threonine-protein kinase 6 (TSSK6, Homo sapiens, UniProt Q9BXA6) | enzyme activity | inhibitor | – | 1 µM | remaining activity | 97.7% | CC(C)(O)[C@H]1CC[C@H](Nc2ccc3ncc(-c4cccc(C(F)(F)F)c4)n3n2)CC1 |
| SIRT1 | enzyme activity | inhibitor | – | 1 µM | inhibition | 64% | CC(=S)NCCCC[C@H](NC(=O)OCc1ccccc1)C(=O)N[C@@H](Cc1c[nH]c2ccccc12)C(=O)N[C@@H](CCCNC(=N)N)C(N)=O |
| Cannabinoid receptor 2 (Cnr2, Mus musculus, UniProt P47936) | cAMP | agonist | – | – | Emax | 80% | CCOC(=O)[C@](CC)(CCCS(=O)(=O)CCOCCOCCNC(=O)OC(C)(C)C)NC(=O)c1ccc(C2CC2)c(Cc2ccc(F)cc2)n1 |
| SIRT1 | enzyme activity | inhibitor | fluorescence | 200 µM | inhibition | 19% | O=C1CC(CCc2c[nH]c3ccccc23)Oc2c(Br)cc(Cl)cc21 (centres unmarked) |
| XDH | enzyme activity | inhibitor | absorbance | 100 µg/mL | inhibition | 3.2% | O=Cc1ccc(O)cc1 |
| SPHK2 | enzyme activity | inhibitor | radiometric | 0.3 µM | inhibition | 59% | CCCCc1ccc(CCc2ccc(-c3noc([C@@H]4CCCN4C(=N)N)n3)cc2C(F)(F)F)cc1 |
| Protein disulfide-isomerase (P4HB, Homo sapiens, UniProt P07237) | thermal stability | – | DSF | 100 µM | ΔTm | 1.38 °C | C[C@]12CC[C@@H]3c4ccc(O)cc4CC[C@H]3[C@@H]1CC[C@@H]2O |
| Oxidized purine nucleoside triphosphate hydrolase (NUDT1, Homo sapiens, UniProt P36639) | enzyme activity | activator | – | 3 µM | activity vs control | 140% | O=C(Nc1ccc(CN2CCOCC2)c(C(F)(F)F)c1)c1ccc(C#Cc2cccc3cnccc23)cn1 |
| Tau-tubulin kinase 2 (TTBK2, Homo sapiens, UniProt Q6IQ55) | enzyme activity | inhibitor | radiometric | 5 µM | activity vs control | 105% | FC(F)(F)Oc1cccc(-c2cnc3ccc(-c4ccncc4)nn23)c1 |
| SIRT1 | enzyme activity | inhibitor | fluorescence | 200 µM | inhibition | 9.8% | CCCCCc1cc(=O)c2cc(Cl)cc(Br)c2o1 |
| SPHK2 | enzyme activity | inhibitor | radiometric | 0.3 µM | inhibition | 56% | [H]/N=C(\N)N1CCC[C@H]1c1nc(-c2ccc(OCC=Cc3cccc(C(F)(F)F)c3)c(C(F)(F)F)c2)no1 |
| XDH | enzyme activity | inhibitor | absorbance | 50 µg/mL | inhibition | 98.7% | Oc1ncnc2[nH]ncc12 |
| Legumain (Homo sapiens, UniProt Q99538) | enzyme activity | inhibitor | fluorescence | – | kinact/KI | 14800 M⁻¹ s⁻¹ | Cn1c(=O)[nH]c(=O)c2c1nc(S)n2CC(O)COc1ccc(Cl)cc1 (centres unmarked) |
